Assay results taken from ChEMBL document CHEMBL4177525, “Synthesis and evaluation of frentizole-based indolyl thiourea analogues as MAO/ABAD inhibitors for Alzheimer's disease treatment” (Bioorg Med Chem, 2017).
Activity calls are given as the source filed them. No cut-off for these calls is given here.

How the values were obtained:
[1] = biological target: T1, Amyloid beta-binding alcohol dehydrogenase (Homo sapiens, UniProt Q2L8D9); experiment: Inhibition of ABAD (unknown origin) by spectrophotometric assay
[2] = biological target: T2, Amine oxidase [flavin-containing] A (Homo sapiens, UniProt P21397); experiment: Inhibition of human purified MAO-A expressed in insect cell membranes assessed as reduction in conversion of kynuramine to 4-hydroxyquinoline by spectrophotometric assay
T2 sequence (P21397 whole entry): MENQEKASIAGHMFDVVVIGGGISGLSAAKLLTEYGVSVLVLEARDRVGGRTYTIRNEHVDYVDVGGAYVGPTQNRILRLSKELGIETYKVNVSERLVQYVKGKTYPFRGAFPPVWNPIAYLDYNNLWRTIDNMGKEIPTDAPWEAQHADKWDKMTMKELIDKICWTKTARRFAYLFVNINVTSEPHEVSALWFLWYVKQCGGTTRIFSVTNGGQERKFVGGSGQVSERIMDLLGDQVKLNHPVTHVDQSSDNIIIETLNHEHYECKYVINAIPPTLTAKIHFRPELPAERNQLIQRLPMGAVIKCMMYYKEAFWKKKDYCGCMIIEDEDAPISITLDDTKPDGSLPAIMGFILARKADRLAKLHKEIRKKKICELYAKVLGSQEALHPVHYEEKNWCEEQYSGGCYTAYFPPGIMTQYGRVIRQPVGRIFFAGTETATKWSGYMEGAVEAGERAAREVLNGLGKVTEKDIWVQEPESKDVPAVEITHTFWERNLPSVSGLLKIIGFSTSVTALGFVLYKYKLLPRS

[3] = biological target: T3, Amine oxidase [flavin-containing] B (Homo sapiens, UniProt P27338); experiment: Inhibition of human membrane bound MAO-B expressed in insect cell membranes assessed as reduction in conversion of kynuramine to 4-hydroxyquinoline by spectrophotometric assay; conditions: read-out: IC50
T3 sequence (P27338 whole entry): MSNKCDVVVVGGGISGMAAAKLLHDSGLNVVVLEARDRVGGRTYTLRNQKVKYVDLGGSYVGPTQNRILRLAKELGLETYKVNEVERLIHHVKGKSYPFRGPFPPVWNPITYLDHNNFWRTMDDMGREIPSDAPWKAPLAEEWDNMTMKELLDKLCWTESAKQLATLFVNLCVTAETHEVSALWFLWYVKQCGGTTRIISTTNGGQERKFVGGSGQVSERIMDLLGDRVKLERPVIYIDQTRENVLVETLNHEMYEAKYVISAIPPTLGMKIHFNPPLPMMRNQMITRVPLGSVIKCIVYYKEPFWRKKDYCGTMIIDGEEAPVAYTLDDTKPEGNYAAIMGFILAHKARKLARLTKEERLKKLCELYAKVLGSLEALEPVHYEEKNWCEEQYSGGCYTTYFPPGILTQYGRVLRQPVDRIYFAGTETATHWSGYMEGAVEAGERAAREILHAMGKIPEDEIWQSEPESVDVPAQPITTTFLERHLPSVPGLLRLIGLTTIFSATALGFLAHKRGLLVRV
Procedure, shortened: (§1)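 Human MAO-A or MAO-B expressed in insect cell membranes, diluted 1/4000 (A) or 1/2000 (B). Kynuramine at 2×KM: 60 µM for MAO-A, 30 µM for MAO-B. Assay in 50 mM potassium phosphate pH 7.5, 30°C, 1% DMSO, absorbance at 314 nm. Inhibitor varied over 4 orders of magnitude, up to 100 µM. Linear rates from 8-10 assays fitted by 3-parameter regression with bottom fixed at zero; IC50 ± SE of estimate.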

[4] = biological target: T1, Amyloid beta-binding alcohol dehydrogenase; experiment: Inhibition of ABAD (unknown origin) assessed as residual activity at 100 uM using acetoacetyl-CoA in presence of NADH by spectrophotometric assay relative to control
Procedure, shortened: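 Recombinant ABAD at 0.5 µg/mL with NADH 250 µM and acetoacetyl-CoA 120 µM; compound at 100 µM in 1% DMSO, controls with matching DMSO. Buffer 10 mM HEPES, 0.5% gelatin, pH 7.4 at 37°C. NADH consumption read as falling absorbance at 340 nm; reported as % remaining activity ± SEM from two biological repeats, each with three technical repeats.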

[5] = Lipophilicity of the compound assessed as capacity factor at pH 3.5 by HPLC analysis; assay type: physicochemical; conditions: buffer
Procedure, shortened: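 Capacity factor k from gradient HPLC on reversed-phase C18 in acid polar organic mode, pH ~3.5.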

[6] = Solubility of the compound at 100 uM; assay type: physicochemical
Procedure, shortened: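 Compounds checked for solubility in assay buffer at 100 µM.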

[7] = Cytotoxicity against CHOK1 cells assessed as reduction in cell viability after 24 hrs by MTT assay; assay type: cell-based, Cricetulus griseus; conditions: chinese hamster, CHO-K1 cells; read-out: LC50
Procedure, shortened: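 CHO-K1 cells grown as ECACC recommends, seeded 8000 per well; compounds from DMSO stocks diluted in F-12 with 10% FBS and 1% pen/strep (final DMSO at most 0.5%), exposed 24 h. Medium then replaced with 10 µM MTT for about 3 h, formazan dissolved in DMSO, absorbance read at 570 nm (650 nm reference). LC50 from control-subtracted triplicates by four-parameter regression; mean ± SEM of 3 independent runs.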

[8] = biological target: T4, peroxidase (horseradish peroxidase) (Raphanus sativus, UniProt K7N5L9); experiment: Inhibition of horse radish peroxidase assessed as residual activity at 50 uM by amplex red dye based fluorescence assay; conditions: horseradish peroxidase (isolated enzyme), probe Amplex Red, read-out: Activity
T4 sequence (K7N5L9 whole entry): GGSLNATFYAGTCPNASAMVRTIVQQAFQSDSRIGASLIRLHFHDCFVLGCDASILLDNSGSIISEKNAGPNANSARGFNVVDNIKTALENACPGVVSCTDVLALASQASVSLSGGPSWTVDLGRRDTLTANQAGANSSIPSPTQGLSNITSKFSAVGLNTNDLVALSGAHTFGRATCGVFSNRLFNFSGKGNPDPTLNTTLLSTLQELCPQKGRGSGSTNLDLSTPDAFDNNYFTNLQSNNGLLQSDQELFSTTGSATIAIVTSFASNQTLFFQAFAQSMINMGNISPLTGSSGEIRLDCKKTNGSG
Procedure, shortened: (§2)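 HRP (0.02 U/mL) given H2O2 20 µM directly as substrate plus Ampliflu Red 20 µM in 50 mM potassium phosphate pH 7.4. Compound at 50 or 5 µM, 1% DMSO; controls DMSO only. Resorufin fluorescence read at ex 535/em 595 nm, 30°C, as remaining HRP activity.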

[9] = Quenching activity of the compound assessed as reduction in resorufin fluorescence; assay type: functional
Procedure, shortened: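 Resorufin at 1 µM and 10 µM measured for fluorescence in the presence of compound at 50 µM.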

Peroxidase = Peroxidase (Raphanus sativus, UniProt K7N5L9); experiment: Inhibition of horse radish peroxidase assessed as residual activity by amplex red dye based fluorescence assay
Chain of Peroxidase (K7N5L9 whole entry): as above
Procedure, shortened: as §2

[10] = biological target: T4, peroxidase (horseradish peroxidase); experiment: Inhibition of horse radish peroxidase assessed as residual activity at 5 uM by amplex red dye based fluorescence assay; conditions: horseradish peroxidase (isolated enzyme), probe Amplex Red, read-out: Activity
Procedure, shortened: as §2

[11] = biological target: T2, Amine oxidase [flavin-containing] A; experiment: Inhibition of human membrane bound MAO-A expressed in insect cell membranes assessed as reduction in conversion of kynuramine to 4-hydroxyquinoline by spectrophotometric assay; conditions: read-out: IC50
Procedure, shortened: as §1

Row | IC50 [1] | SMILES | IC50 [2] | IC50 [3] | Activity [4] | K [5] | solubility [6] | CC50 at 24 h [7] | activity at 50 µM [8] | Activity [9] | IC50 (Peroxidase) | activity at 5 µM [10] | IC50 [11]
1 | 0.092 µM | O=C(C(c1ccccc1)n1cnc2[nH]ncc2c1=S)N1CCCCCC1 (configuration not stated) |  |  |  |  |  |  |  |  |  |  | 
2 |  | Oc1c(Cl)cc(NC(=S)Nc2ccc3[nH]ccc3c2)cc1Cl | Not Active | 17 µM | 39% | 3.975 | Soluble | 523 µM | 23.9% | inactive | 1.06 µM | 48.6% | > 100 µM
